Experimental data published in ChEMBL document CHEMBL2203110, “Inhibition of HIV-1 capsid assembly: optimization of the antiviral potency by site selective modifications at N1, C2 and C16 of a 5-(5-furan-2-yl-pyrazol-1-yl)-1H-benzimidazole scaffold” (Bioorg Med Chem Lett, 2012).

What was measured:
[1] = molecular target: T1, Structural capsid protein (Human immunodeficiency virus 1, UniProt Q76129); test: Inhibition of HIV1 capsid protein binding to fluorescein labeled 3-(5-(3-ethyl-5-(5-methylfuran-2-yl)-1H-pyrazol-1-yl)-1-((6-oxo-1,6-dihydropyridin-3-yl)methyl)-1H-benzo[d]imidazol-2-yl)-4-hydroxybenzoic acid after 15 mins by fluorescence polarization assay
T1 sequence (Q76129 whole entry): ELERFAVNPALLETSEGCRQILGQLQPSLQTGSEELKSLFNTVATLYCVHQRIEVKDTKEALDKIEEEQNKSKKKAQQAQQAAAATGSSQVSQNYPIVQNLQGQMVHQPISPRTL
Procedure, shortened: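 CA-NC protein (40 nM) mixed with 40 nM fluorescein probe plus serially diluted compounds in Tris pH 8.0, 100 mM NaCl, CHAPS, DTT buffer with 2% DMSO before mixing. 15 min incubation, then fluorescence polarization read. Wells without compound defined 0% displacement; probe-only wells defined 100%.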

[2] = tested on: Human immunodeficiency virus 1; test: Antiviral activity against HIV1; type: functional, organism-based
Procedure, shortened: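 Cell-based HIV-1 replication assay. EC50 is the concentration that inhibits virus replication by 50%.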

[3] = molecular target: T1, Structural capsid protein; test: Inhibition of HIV1 capsid protein assembly using 5'-fluorescein-labeled (TG)25 oligonucleotide after 2 hrs by fluorometry-based capsid disassembly assay
Procedure, shortened: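 Biotin-(TG)25 oligonucleotide (25 nM, overnight) immobilized on neutravidin wells; CA-NC (2 µM) assembled with 100 nM 5'-fluorescein (TG)25 in Tris pH 8.0/NaCl/ZnSO4/CHAPS/BSA/DTT buffer, 2 h RT, washed. Serially diluted compounds (buffer + 0.125% DMSO) added 2 h RT; washes, SDS release, captured fluorescence read. Ten-point curves fitted; IC50 = concentration giving 50% disassembly.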

[4] = Half life in rat liver microsomes; type: ADME, Microsome
[5] = Half life in human liver microsomes; type: ADME, Microsome
[6] = Permeability of the compound across human Caco2 cells; type: ADME, cell-based; details: Caco-2, read-out: permeability

Structure (SMILES): CCc1cc(-c2ccc(C)o2)n(-c2ccc3c(c2)nc(-c2cc(C(=O)N(C)C)ccc2O)n3Cc2ccc(=O)[nH]c2)n1
- IC50 [1]: 44 nM
- EC50 [2]: 590 nM
- IC50 [3]: 49 nM

Structure (SMILES): Cc1cc(-c2ccco2)n(-c2ccc3c(c2)nc(COc2ccc(C(=N)N)cc2)n3C)n1
- EC50 [2]: 28000 nM
- IC50 [3]: 6000 nM

Structure (SMILES): CCc1cc(-c2ccc(C)o2)n(-c2ccc3c(c2)nc(-c2cc(C(=O)N(C)C)ccc2O)n3Cc2ccc(OC)c(O)c2)n1
- EC50 [2]: 630 nM
- IC50 [3]: 120 nM

Structure (SMILES): CCc1cc(-c2ccc(C(F)(F)F)o2)n(-c2ccc3c(c2)nc(-c2cc(C(=O)N4CCCC4)ccc2O)n3Cc2ccc(=O)[nH]c2)n1
- half-life [4]: 45 min
- IC50 [1]: 61 nM
- EC50 [2]: 62 nM
- half-life [5]: 30 min
- Papp [6]: 0.19 ×10⁻⁶ cm/s

Structure (SMILES): CCc1cc(-c2ccc(C)o2)n(-c2ccc3c(c2)nc(-c2cc(F)ccc2O)n3Cc2ccc(=O)[nH]c2)n1
- EC50 [2]: 260 nM
- IC50 [3]: 41 nM

Structure (SMILES): CCc1cc(-c2ccc(C)o2)n(-c2ccc3c(c2)nc(-c2cc(C(=O)O)ccc2O)n3Cc2ccc(=O)[nH]c2)n1
- IC50 [1]: 650 nM
- EC50 [2]: > 46000 nM
- IC50 [3]: 56 nM

Structure (SMILES): CCc1cc(-c2ccc(C(F)(F)F)o2)n(-c2ccc3c(c2)nc(-c2cc(C(=O)N4CCCC4)ccc2O)n3Cc2cc(C)c(=O)n(C)c2)n1
- half-life [4]: 18 min
- IC50 [1]: 67 nM
- EC50 [2]: 27 nM
- half-life [5]: 10 min
- Papp [6]: 7.2 ×10⁻⁶ cm/s

Structure (SMILES): CCc1cc(-c2ccc(C(F)(F)F)o2)n(-c2ccc3c(c2)nc(-c2cc(C(=O)N4CCCC4)ccc2O)n3Cc2c[nH]c(=O)c(C)c2)n1
- half-life [4]: 25 min
- IC50 [1]: 38 nM
- EC50 [2]: 28 nM
- half-life [5]: 11 min
- Papp [6]: 6.8 ×10⁻⁶ cm/s

Structure (SMILES): CCc1cc(-c2ccc(C)o2)n(-c2ccc3c(c2)nc(-c2ccc(C(N)=O)cc2)n3Cc2ccc(OC)c(O)c2)n1
- EC50 [2]: 640 nM
- IC50 [3]: 790 nM

Structure (SMILES): CCc1cc(-c2ccc(C)o2)n(-c2ccc3c(c2)nc(-c2ccc(C(N)=O)cc2)n3Cc2cccnc2)n1
- EC50 [2]: 2600 nM
- IC50 [3]: 360 nM

Structure (SMILES): CCc1cc(-c2ccc(C)o2)n(-c2ccc3c(c2)nc(-c2ccccc2O)n3Cc2ccc(=O)[nH]c2)n1
- IC50 [1]: 690 nM
- EC50 [2]: 260 nM
- IC50 [3]: 55 nM

Structure (SMILES): CCc1cc(-c2ccc(C)o2)n(-c2ccc3c(c2)nc(-c2ccc(C(N)=O)cc2)n3CC2CC2)n1
- EC50 [2]: 3500 nM
- IC50 [3]: 1000 nM

Structure (SMILES): CCc1cc(-c2ccc(C)o2)n(-c2ccc3c(c2)nc(-c2ccccc2O)n3Cc2ccc(OC)c(O)c2)n1
- EC50 [2]: 6400 nM
- IC50 [3]: 410 nM

Structure (SMILES): CCc1cc(-c2ccc(C)o2)n(-c2ccc3c(c2)nc(-c2ccc(C(N)=O)cc2)n3Cc2ccc(=O)[nH]c2)n1
- EC50 [2]: 13000 nM
- IC50 [3]: 170 nM

Structure (SMILES): CCc1cc(-c2ccc(C)o2)n(-c2ccc3c(c2)nc(-c2cc(F)ccc2O)n3Cc2ccc(OC)c(O)c2)n1
- EC50 [2]: 10000 nM
- IC50 [3]: 280 nM

Structure (SMILES): CCc1cc(-c2ccc(C)o2)n(-c2ccc3c(c2)nc(-c2cc(C(=O)O)ccc2O)n3Cc2ccc(OC)c(O)c2)n1
- IC50 [1]: 550 nM
- EC50 [2]: 6100 nM
- IC50 [3]: 88 nM

Structure (SMILES): CCc1cc(-c2ccc(C)o2)n(-c2ccc3c(c2)nc(-c2ccc(C(N)=O)cc2)n3Cc2ccc(OC)nc2)n1
- EC50 [2]: 3500 nM
- IC50 [3]: 830 nM

Structure (SMILES): CCc1cc(-c2ccc(C(F)(F)F)o2)n(-c2ccc3c(c2)nc(-c2cc(C(=O)N(C)C)ccc2O)n3Cc2ccc(=O)[nH]c2)n1
- IC50 [1]: 59 nM
- EC50 [2]: 91 nM
